Measured values: ChEMBL document CHEMBL1921722, “In vitro and in vivo evaluation of select kahalalide F analogs with antitumor and antifungal activities” (Bioorg Med Chem, 2011)
The source made the active and inactive calls.

How the values were obtained:
MDA-MB-435 [1] = assay: Cytotoxicity against human MDA-MB-435 cells assessed as cell growth at 8 uM by sulforhodamine B assay relative to control; format: functional; conditions: read-out: Activity
HCT-15 = assay: Cytotoxicity against human HCT15 cells by sulforhodamine B assay; format: functional
How it was run: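 Run by the NCI Developmental Therapeutics Program on its 60-line human tumour cell panel using the standard procedure. Compounds went through a single-concentration prescreen first, and those active by NCI criteria went on to a five-concentration growth-inhibition test. GI50 is the concentration that cuts growth of treated cells to half that of untreated control cells.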

MDA-MB-231 = assay: Cytotoxicity against human MDA-MB-231 cells assessed as cell growth at 80 nM by sulforhodamine B assay relative to control; format: functional; conditions: read-out: Activity
Staphylococcus aureus = assay: Antimicrobial activity against methicillin-resistant Staphylococcus aureus ATCC 43300 by CLSI method; format: functional, organism-based
HOP-92 = assay: Cytotoxicity against human HOP92 cells assessed as cell growth at 8 nM by sulforhodamine B assay relative to control; format: functional; conditions: read-out: Activity
SK-OV-3 = assay: Cytotoxicity against human SKOV3 cells assessed as cell growth at 800 nM by sulforhodamine B assay relative to control; format: functional; conditions: read-out: Activity
K562 [2] = assay: Cytotoxicity against human K562 cells assessed as cell growth at 80 uM by sulforhodamine B assay relative to control; format: functional; conditions: read-out: Activity
A498 = assay: Cytotoxicity against human A498 cells assessed as cell growth at 800 nM by sulforhodamine B assay relative to control; format: functional; conditions: read-out: Activity
How it was run: (§1)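 Run at NCI in the DTP 60-cell-line human tumor panel by standard procedure. Compounds were first screened at a single concentration, then tested at five tenfold-spaced concentrations. GI50 is the concentration reducing treated-cell growth to half that of untreated controls; TGI is the concentration completely halting growth.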

EKVX = assay: Cytotoxicity against human EKVX cells assessed as cell growth at 80 uM by sulforhodamine B assay relative to control; format: functional; conditions: read-out: Activity
U-251 = assay: Cytotoxicity against human U251 cells by sulforhodamine B assay; format: functional
How it was run: (§2)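 NCI Developmental Therapeutics Program 60-cell-line human tumor panel screen, run at NCI. A single-concentration pre-screen was followed by a five-concentration dose-response in 10-fold steps. GI50 is the concentration that reduces growth of treated cells to half that of untreated control cells. TGI is the concentration that completely halts growth.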

NCI-H322M [3] = assay: Cytotoxicity against human NCI-H322M cells assessed as cell growth at 80 nM by sulforhodamine B assay relative to control; format: functional; conditions: read-out: Activity
SK-MEL-28 = assay: Cytotoxicity against human SK-MEL-28 cells assessed as cell growth at 8 uM by sulforhodamine B assay relative to control; format: functional; conditions: read-out: Activity
SK-MEL-5 [4] = assay: Cytotoxicity against human SK-MEL-5 cells assessed as cell growth at 800 nM by sulforhodamine B assay relative to control; format: functional; conditions: read-out: Activity
COLO 205 = assay: Cytotoxicity against human COLO205 cells assessed as cell growth at 8 uM by sulforhodamine B assay relative to control; format: functional; conditions: read-out: Activity; how it was run: as §1
OVCAR-5 = assay: Cytotoxicity against human OVCAR5 cells assessed as cell growth at 8 nM by sulforhodamine B assay relative to control; format: functional; conditions: read-out: Activity
Escherichia coli = assay: Antimicrobial activity against Escherichia coli ATCC 35218 by CLSI method; format: functional, organism-based
M14 [5] = assay: Cytotoxicity against human M14 cells assessed as cell growth at 80 nM by sulforhodamine B assay relative to control; format: functional; conditions: read-out: Activity
SNB-19 [6] = assay: Cytotoxicity against human SNB19 cells assessed as cell growth at 80 uM by sulforhodamine B assay relative to control; format: functional; conditions: read-out: Activity
RPMI-8226 = assay: Cytotoxicity against human RPMI8226 cells assessed as cell growth at 80 nM by sulforhodamine B assay relative to control; format: functional; conditions: read-out: Activity
SK-MEL-5 [7] = assay: Cytotoxicity against human SK-MEL-5 cells by sulforhodamine B assay; format: functional; how it was run: as §2
HL-60(TB) [8] = assay: Cytotoxicity against human HL-60(TB) cells by sulforhodamine B assay; format: functional
How it was run: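 NCI Developmental Therapeutics Program 60-cell-line human tumor panel, standard procedure. Single-concentration prescreen first; active compounds then tested at five concentrations. GI50 is the concentration reducing growth of treated cells to half that of untreated controls.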

SF-295 = assay: Cytotoxicity against human SF295 cells assessed as cell growth at 800 nM by sulforhodamine B assay relative to control; format: functional; conditions: read-out: Activity
HOP-62 = assay: Cytotoxicity against human HOP62 cells assessed as cell growth at 800 nM by sulforhodamine B assay relative to control; format: functional; conditions: read-out: Activity
NCI-H322M [9] = assay: Cytotoxicity against human NCI-H322M cells assessed as cell growth at 800 nM by sulforhodamine B assay relative to control; format: functional; conditions: read-out: Activity
NCI-H322M [10] = assay: Cytotoxicity against human NCI-H322M cells assessed as cell growth at 8 uM by sulforhodamine B assay relative to control; format: functional; conditions: read-out: Activity
NCI-H226 [11] = assay: Cytotoxicity against human NCI-H226 cells assessed as cell growth at 800 nM by sulforhodamine B assay relative to control; format: functional; conditions: read-out: Activity
M14 [12] = assay: Cytotoxicity against human M14 cells assessed as cell growth at 80 uM by sulforhodamine B assay relative to control; format: functional; conditions: read-out: Activity
HCC 2998 = assay: Cytotoxicity against human HCC2998 cells assessed as cell growth at 80 uM by sulforhodamine B assay relative to control; format: functional; conditions: read-out: Activity
IGROV-1 = assay: Cytotoxicity against human IGROV1 cells assessed as cell growth at 800 nM by sulforhodamine B assay relative to control; format: functional; conditions: read-out: Activity
UO-31 = assay: Cytotoxicity against human UO31 cells by sulforhodamine B assay; format: functional; how it was run: as §2
MOLT-4 = assay: Cytotoxicity against human MOLT4 cells assessed as cell growth at 800 nM by sulforhodamine B assay relative to control; format: functional; conditions: read-out: Activity
NCI-H226 [13] = assay: Cytotoxicity against human NCI-H226 cells assessed as cell growth at 80 uM by sulforhodamine B assay relative to control; format: functional; conditions: read-out: Activity
SNB-19 [14] = assay: Cytotoxicity against human SNB19 cells assessed as cell growth at 8 uM by sulforhodamine B assay relative to control; format: functional; conditions: read-out: Activity
HL-60(TB) [15] = assay: Cytotoxicity against human HL-60(TB) cells assessed as cell growth at 80 uM by sulforhodamine B assay relative to control; format: functional; conditions: read-out: Activity
NCI-H460 = assay: Cytotoxicity against human NCI-H460 cells assessed as cell growth at 8 nM by sulforhodamine B assay relative to control; format: functional; conditions: read-out: Activity
MDA-MB-435 [16] = assay: Cytotoxicity against human MDA-MB-435 cells assessed as cell growth at 80 nM by sulforhodamine B assay relative to control; format: functional; conditions: read-out: Activity
K562 [17] = assay: Cytotoxicity against human K562 cells assessed as cell growth at 8 uM by sulforhodamine B assay relative to control; format: functional; conditions: read-out: Activity
SF-539 = assay: Cytotoxicity against human SF539 cells assessed as cell growth at 80 uM by sulforhodamine B assay relative to control; format: functional; conditions: read-out: Activity
MDA-MB-435 [18] = assay: Cytotoxicity against human MDA-MB-435 cells assessed as cell growth at 800 nM by sulforhodamine B assay relative to control; format: functional; conditions: read-out: Activity

For `C/C=C1\NC(=O)[C@H](Cc2ccccc2)NC(=O)[C@@H](C(C)C)NC(=O)[C@@H]([C@@H](C)CC)NC(=O)[C@H](NC(=O)[C@H](NC(=O)[C@H](CCCNCc2ccc(N3CCOCC3)cc2)NC(=O)[C@H]2CCCN2C(=O)[C@H](NC(=O)[C@@H](NC(=O)[C@@H](NC(=O)[C@H](NC(=O)CCCC(C)C)C(C)C)[C@@H](C)O)C(C)C)C(C)C)[C@@H](C)CC)[C@@H](C)OC(=O)[C@H](C(C)C)NC1=O`, the growth at 8 µM (MDA-MB-435 [1]) was -88%, the GI50 (HCT-15; read-out: GI50) was 264 nM and the TGI (HCT-15; read-out: TGI) was 814 nM. For the same compound, the GI50 (HCT-15; read-out: pGI50 (converted)) was 263 nM, the TGI (HCT-15; read-out: pTGI (converted)) was 813 nM and the growth at 0.08 µM (MDA-MB-231) was 97%. The Activity (Staphylococcus aureus) was “inactive”, the growth at 0.008 µM (HOP-92) was 81% and the growth at 0.8 µM (SK-OV-3) was -35%. The growth at 80 µM (K562 [2]) was -39%, the growth at 0.8 µM (A498) was 100% and the growth at 80 µM (EKVX) was -46%. For the same compound, the GI50 (U-251) was 1000 nM, the LC50 (U-251) was 3890 nM and the TGI (U-251; read-out: pTGI (converted)) was 2000 nM. The growth at 0.08 µM (NCI-H322M [3]) was 92%, the growth at 8 µM (SK-MEL-28) was -85% and the growth at 0.8 µM (SK-MEL-5 [4]) was 90%. For the same compound, the growth at 8 µM (COLO 205) was -73%, the growth at 0.008 µM (OVCAR-5) was 97% and the Activity (Escherichia coli) was “inactive”. For the same compound, the growth at 0.08 µM (M14 [5]) was 97%, the growth at 80 µM (SNB-19 [6]) was -5% and the growth at 0.08 µM (RPMI-8226) was 113%. The GI50 (SK-MEL-5 [7]) was 1230 nM, the LC50 (SK-MEL-5 [7]) was 4070 nM and the TGI (SK-MEL-5 [7]; read-out: pTGI (converted)) was 2240 nM. For the same compound, the GI50 (HL-60(TB) [8]) was 1860 nM, the CC50 (HL-60(TB) [8]; read-out: pLC50 (the source's name) (converted)) was greater than 75900 nM and the TGI (HL-60(TB) [8]; read-out: pTGI (converted)) was 5250 nM. For the same compound, the growth at 0.8 µM (SF-295) was 101%, the growth at 0.8 µM (HOP-62) was 95% and the growth at 0.8 µM (NCI-H322M [9]) was -76%. The growth at 8 µM (NCI-H322M [10]) was -84%, the growth at 0.8 µM (NCI-H226 [11]) was 104% and the growth at 80 µM (M14 [12]) was -69%. The growth at 80 µM (HCC 2998) was -69%, the growth at 0.8 µM (IGROV-1) was 55% and the GI50 (UO-31) was 1380 nM. For the same compound, the TGI (UO-31; read-out: pTGI (converted)) was 2690 nM, the growth at 0.8 µM (MOLT-4) was 95% and the growth at 80 µM (NCI-H226 [13]) was -26%. For the same compound, the growth at 8 µM (SNB-19 [14]) was -70%, the growth at 80 µM (HL-60(TB) [15]) was -24% and the growth at 0.008 µM (NCI-H460) was 99%. For the same compound, the growth at 0.08 µM (MDA-MB-435 [16]) was 99%, the growth at 8 µM (K562 [17]) was 37% and the growth at 80 µM (SF-539) was -63%. It also gave a growth at 0.8 µM (MDA-MB-435 [18]) of 94%.
